Source: PubChem (several laboratories)
Hits are enriched below; roughly 1.5% of the tested compounds scored in any of these assays.
A1 inh = caspase 3/7 activation in MEF A1-2A-BIM cells, primary screen, A1 inhibitor project, cell-based, luminescence, HTS. Caspase-Glo 3/7 luminescence, 3 h; percent of clofoctol response, vehicle zero. caspase activation, % (no concentration beside the values). 330,000 compounds, 0.066% hits. AID 2462, 2010;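 active = over half of replicate activation scores above 10%, or exactly half above 10 with the replicate mean above 10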
CSN inh = inhibitors of CSN-mediated cullin deneddylation, primary screen, biochemical, fluorescence polarization, uHTS | COP9 signalosome complex subunit 5 (Homo sapiens), Q92905 | Purified CSN, SCF-Nedd8-OG deneddylation | inhibition, % at 12.5 µM | 360,000 compounds, 0.38% hits | AID 651999, 2013;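 active = pattern-corrected inhibition above about 35%, with an unprinted fluorescence ratio check between 0.5 and 1.5, limit read from the data, passing the limit was not always enough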;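 also: 0% = enzyme with substrate and 100% = substrate without enzyme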
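test system = HEK293T-derived human Csn5 enzyme | amount = 0.24 nM Csn5 enzyme, final concentration | medium = Tris/NaCl/DTT buffer, pH 7.5 | schedule = 90 min reaction at room temperature | signal = FP | evaluation = inhibition of Csn5 cleavage, % | compound dosing = single dose of 12.5 µM compound with 0.25% DMSO | probe or stimulus = 10 nM SCFSkp2-Nedd8OG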
LANA-H2B inh = blockers of LANA interaction with H2A/H2B – biochemical, FP readout, HTS, primary screen; inhibition, % (no concentration beside the values); cell-free LANA-H2A/H2B peptide, fluorescence polarization; 320,000 compounds, 0.6% hits; Protein LANA1 (Human herpesvirus 8 type P (isolate GK18)), Q9QR71; in the data active = inhibition mostly above about 10%, no sharp cut-off; inactive = mostly below about 6.7%
ZTA DNA inh = counter-screen for EBNA-1 inhibitors: inhibitors of Epstein-Barr virus ZTA; P03206; ZTA-DNA binding, fluorescence polarization; inhibition, % at 11 µM; 320,000 compounds, 0.15% hits; AID 2234; in the data active = inhibition above about 33%
EBNA-1 inhibitor = EBNA-1 DNA-binding inhibitors, primary screen, biochemical, fluorescence polarization; inhibition, % at 14.8 µM; 300,000 compounds, 0.34% hits; AID 1950, 2009; in the data active = inhibition above about 28%
HNF4A DNA FP = change in binding of human HNF4A to DNA, primary screen, biochemical, fluorescence polarization, FITC-DNA. Hepatocyte nuclear factor 4-alpha (Homo sapiens), P41235. 1 h. activity change, % at 10 µM. 360,000 compounds, 0.3% hits. AID 1224865, 2016; in the data active = activity change above about 30%, passing the limit was not always enough
* = called active by the depositor; i = inactive; ? = inconclusive; . = not tested or not shown; + = active, no number; ! = not confirmed by another sample.

SMILES | A1 inh | CSN inh | LANA-H2B inh | ZTA DNA inh | EBNA-1 inhibitor | HNF4A DNA FP
c1ccc2c(CN3CCOCC3)c3ccccc3c(CN3CCOCC3)c2c1 | -1 | -4 | -3 | 10 | 5 | 32*
CC(C)N1CCN(S(=O)(=O)c2ccc3ccccc3c2)CC1 | 0 | 1 | -6 | 133* | 153* | -1
O=C(/C=C/c1ccc(F)cc1)N1CC[C@@]2(O)CCCC[C@H]2C1 | 0 | -5 | 4.7* | -9 | -4 | -1
C=CCNC(=O)c1c(CSc2ccc(F)cc2)noc1C(=O)NCCC | ? | 1 | -2 | 7 | 7 | -3
O=C(CSc1nc(=O)n(CCCN2CCOCC2)c2c1CCCC2)Nc1ccc(F)cc1 | -1 | 5 | -2 | -1 | 7 | -4
CN(C)CCCNC(NC(=O)/C=C/c1ccccc1)C(Cl)(Cl)Cl (stereo not drawn) | 0 | -1 | 4 | -9 | -12 | 10
O=C(Cn1c2ccccc2c(=O)c2ccccc21)N/N=C/c1ccc(N2CCCC2)c([N+](=O)[O-])c1 | 1 | 1 | + | 9 | -6 | -14
COc1ccc(C/C(N)=N/OC(=O)CCc2ccccc2)cc1 | -1 | 2 | 0 | -3 | -8 | 4
O=C(c1ccco1)N1CCN(c2cc(=O)n(-c3ccc(Cl)cc3)c(=O)[nH]2)CC1 | 0 | 8 | 19* | -12 | 12 | -2
O=S(=O)(c1cccc(-c2cn3ccccc3n2)c1)N1CCCCC1 | 0 | 2 | 18* | 6 | 7 | -2
CC(=O)NS(=O)(=O)c1ccc(NC(=S)NC(=O)c2ccco2)cc1 | 0 | 93* | -1 | -1 | 13 | 14
O=C(COC(=O)c1cncc(Br)c1)NCc1ccc(Cl)cc1 | 1 | -4 | 167* | -11 | -10 | 1
COc1cccc(/C=C2\SC(=S)N(C(C)C(=O)NC3C=CS(=O)(=O)C3)C2=O)c1 (stereo not drawn) | 0 | 2 | 28* | 26 | 4 | 1
CCc1nnc(NC(=O)CCC(=O)N2CCC(Cc3ccccc3)CC2)s1 | -1 | 4 | 6 | -7 | -10 | 0
OC(c1ccc(Cl)c(Cl)c1)c1ncc(-c2ccccc2Cl)[nH]1 (stereo not drawn) | . | 4 | . | . | . | 2
O=C(NCc1ccc(Cl)cc1)c1cc2ccccc2oc1=O | 1 | -1 | -2 | . | . | 0
CCCCNC(=O)/C(C#N)=C/c1ccc(-c2ccc(S(=O)(=O)N3CCOCC3)cc2)o1 | -1 | -10 | 0 | 44* | -9 | 3
COc1ccccc1CN1C[C@@H]2C[C@@H](c3[nH]c4c(C)cccc4c3C)N3CCC[C@@]23C1=O | 0 | -4 | -7 | 6 | 3 | 1
CC1=NOC(=O)/C1=C\c1ccc(-c2cccc(Cl)c2)o1 | ? | 9 | 8 | 3 | 0 | 1
CC(=O)/C(=N\Nc1cccc(Cl)c1)Sc1cccc2cccnc12 | 0 | -2 | -4 | 0 | 1 | -2
O=c1c2ccccc2nc(SCc2ccccc2)n1Cc1ccco1 | 1 | 2 | 2 | -11 | -15 | 2
Cc1ccc2c(c1)N=C(c1ccc(Cl)cc1)CO2 | -6 | 1 | 2 | 2 | 7 | 1
CC1(C(=O)NS(=O)(=O)c2cccs2)CCN1C(=O)CC1CCCCC1 (stereo not drawn) | . | 3 | . | . | . | 1
COCCC1CCCCN1C(=O)c1cccc(OC2CCN(S(C)(=O)=O)CC2)c1 (stereo not drawn) | 0 | 0 | 17* | . | . | 4
COc1ccc(CNC(=O)CCC(=O)c2ccc(F)cc2)cc1OC | 1 | 66* | 2 | . | . | 1
SMILES | A1 inh | CSN inh | LANA-H2B inh | ZTA DNA inh | EBNA-1 inhibitor | HNF4A DNA FP
COc1ccccc1-c1cccc([C@@H]2C[C@H]3[C@H](CON3C)CN2C(=O)CCc2ccccc2)c1 | . | 4 | . | . | . | -1
O=C(Nc1ccc(Cl)c(Cl)c1)c1ccc(Cl)c(Cl)c1 | 1 | 3 | 0 | 10 | 2 | 0
CCOc1cc2c(cc1/C=C/c1noc(C)c1[N+](=O)[O-])OC(C)C2 (stereo not drawn) | 2 | 47* | 9 | -12 | -9 | 106
COc1ccc(/C=C/C(=O)NC(=S)NCCc2ccc(OC)c(OC)c2)cc1 | 7.2* | 2 | -1 | -1 | -6 | -1
COc1ccc(NC(=O)CSc2nn3c(=O)c(C)nnc3s2)cc1 | 0 | -1 | 28* | 23 | 15 | 3
Cc1cc(C)nc(Nc2n[nH]c(-c3ccccc3C)n2)n1 | -2 | 1 | -3 | 8 | -5 | 6
CCN(C(=O)CN1CCCC(C)C1)c1c(N)n(Cc2ccccc2)c(=O)[nH]c1=O (stereo not drawn) | 0 | -1 | 13* | . | . | -4
CC[n+]1c(/C=C/N(C)c2ccccc2)n(-c2ccccc2)c2ccc(-c3nc4ccccc4s3)cc21 | 1 | 28 | -9 | 42* | 15 | 31
C/C(=N/NC(=O)c1ccncc1)c1cc2ccc(O)cc2oc1=O | -2 | -79 | 87* | -8 | -6 | -89
COc1ccc(CCNC(=O)C(=O)NCC2OCCN2S(=O)(=O)c2cc(F)ccc2F)cc1OC (stereo not drawn) | ? | 7 | 4 | 6 | -6 | -2
CCC(=O)Nc1nc(C)c(Oc2ccccc2)c(=O)[nH]1 | 0 | 105* | -3 | 16 | 0 | 4
COc1ccc(C(=O)N2CCN(c3ccccc3Cl)CC2)cc1S(=O)(=O)NC1CC1 | -1 | 2 | 3 | 0 | . | -1
Cc1ccc(C)c(C(=O)COC(=O)CCCC(=O)Nc2cc(C(F)(F)F)ccc2Cl)c1 | 0 | -3 | 12* | -20 | -13 | -4
CCCCCCc1cc2cc(C(=O)NCc3ccccc3)c(=N)oc2cc1O | -1 | 54* | -1 | -8 | -8 | 81
CN1CCc2c(sc(/N=C/c3c[nH]c4ccccc34)c2C#N)C1 | 2 | 70 | 38* | 23 | 5 | 77
Cc1cc2oc(=O)cc(COC(=O)c3n[nH]c4ccccc34)c2cc1C | 0 | -2 | 4 | -20 | 7 | -3
CC(/C=C/c1ccc(N(C)C)cc1)=N\N=C1\NC(=O)CC(C(=O)Nc2ccccc2)S1 (stereo not drawn) | -1 | 6 | -7 | -25 | 0 | 34*
CC(=O)N1CCN(C(=O)CCNS(=O)(=O)c2ccc(Br)cc2)CC1 | 0 | 0 | -7 | 6 | . | 2
Cc1cc([N+](=O)[O-])ccc1NC(=O)CN1C2CCC1CC(NC(=O)NC13CC4CC(CC(C4)C1)C3)C2 (stereo not drawn) | 0 | -4 | 4 | 4 | -9 | 2
Cc1ccc(-n2c(C)cc(/C=C3\SC(=O)NC3=O)c2C)cc1 | -1 | -3 | 5 | 7 | 10 | 5
O=C(Cn1c2ccccc2c2nc3n(c(=O)c21)CCS3)Nc1ccccc1C(F)(F)F | 0 | -3 | -44 | 2 | -9 | -1
Cc1cc(C)nc(Nc2n[nH]c(-c3ccccc3Br)n2)n1 | -2 | 2 | 18* | 8 | 0 | -1
